Legend:
Rattus norvegicus [1] = experiment: Cmax in rat liver assessed as 2'-F-2'-C-Methyluridine-5''-TP level at 50 mg/kg, po; type: ADME, organism-based; parameters: dose 50 mg/kg, route oral; settings: in vivo
Method in brief: (§1)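 Rats given a single oral gavage dose of 50 mg/kg in 0.5% carboxymethylcellulose sodium, 5 mL/kg. Livers taken at 0.5, 1, 2, 4, 6 and 12 h after CO2 sacrifice and ice-cold saline perfusion, then snap-frozen. Homogenized in 3 volumes of cold 70% methanol with 20 mM EDTA/EGTA. Triphosphate measured by LC/MS/MS (ESI, MRM negative mode), noncompartmental analysis.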

[2] = Half life in human liver S9 fraction at 100 uM; type: ADME, subcellular
Method in brief: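 Compound at 100 μM in 50 mM K2HPO4 pH 7.4 with 5 mM MgCl2. Started with 4 mg/mL human liver S9 at 37 °C. Samples at 0–24 h quenched with acetonitrile. Parent remaining measured by LC/MS/MS peak area relative to 0 h, and half-life calculated.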

[3] = AUC (0 to t) in dog plasma at 50 mg/kg, po qd for 4 days; type: ADME, organism-based, Canis lupus familiaris; parameters: dose 50 mg/kg, route oral
Method in brief: (§2)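 Oral gavage (dog gastric, monkey nasogastric), 50 mg/kg in 20% w/v hydroxypropyl-β-cyclodextrin in water, 2.5 mL/kg, once daily for 4 consecutive days. Blood sampled into K2EDTA at 1, 2, 4, 6, 12 and 24 h postdose on day 3. Prodrug in plasma quantified by LC/MS/MS, noncompartmental analysis.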

Homo sapiens = species on record: Homo sapiens; experiment: Half life in human plasma at 100 uM
Rattus norvegicus [4] = experiment: Toxicity in rat assessed as change in body weight at 50 to 1800 mg/kg, po after 14 days; type: organism-based; parameters: dose 50-1800 mg/kg, route oral; settings: in vivo, 336 h
Method in brief: (§3)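 Rats (CD SD, 4–5 weeks, 76–100 g) given a single oral dose of 50, 300 or 1800 mg/kg, or vehicle (30% PEG400/30% Tween 20/20% corn oil/20% water). Observed daily for 14 days with daily body weights. Necropsy on day 15 with macroscopic examination and liver and paired kidney weights.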

Rattus norvegicus [5] = experiment: Tmax in rat liver assessed as 2'-F-2'-C-Methyluridine-5''-TP level at 50 mg/kg, po; type: ADME, organism-based; parameters: dose 50 mg/kg, route oral; settings: in vivo; method in brief: as §1
[6] = Permeability by PAMPA assay; type: ADME; settings: read-out: permeability
Method in brief: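 PAMPA with a lecithin-in-dodecane (20 mg/mL) coated filter donor. Donor held 200 μg/mL compound in PBS pH 7.4 with 2% DMSO; acceptor held PBS with 2% DMSO. Left 24 h. Donor and acceptor concentrations measured by LC/MS/MS (MRM), and Pe calculated from concentrations, volumes, filter area and time.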

Rattus norvegicus [7] = experiment: AUC (0 to infinity) in rat liver assessed as 2'-F-2'-C-Methyluridine-5''-TP level at 50 mg/kg, po; type: ADME, organism-based; parameters: time infinity, dose 50 mg/kg, route oral; settings: in vivo; method in brief: as §1
Hepatitis C virus [8] = experiment: Antiviral activity against HCV infected in human clone A cells; type: functional, Hepacivirus hominis; settings: Hepatitis C virus
Method in brief: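 Clone A replicon cells seeded at 1500 cells/well. Compounds serially diluted in G418-free culture medium and added, then incubated 4 days at 37 °C in 5% CO2. HCV RNA quantified by real-time RT-PCR as ΔCt relative to the mean no-drug control.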

Canis familiaris [9] = experiment: Metabolic stability in dog liver assessed as 2'-F-2'-C-Methyluridine-5''-triphosphate level at 50 mg/kg, po; type: ADME, organism-based, Canis lupus familiaris; parameters: dose 50 mg/kg, route oral; settings: in vivo
Method in brief: (§4)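 Dogs and cynomolgus monkeys gavaged once daily with 50 mg/kg in 20% w/v hydroxypropyl-β-cyclodextrin for 4 days. At 4 h postdose on day 4, under pentobarbital, the liver was perfused with ice-cold saline via a portal cannula. Five lobe samples were snap-frozen and homogenized in 3 volumes of cold 70% methanol with 20 mM EDTA/EGTA. Prodrug and triphosphate measured by LC/MS/MS.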

[10] = AUC (0 to infinity) in dog plasma at 50 mg/kg, po qd for 4 days; type: ADME, organism-based, Canis lupus familiaris; parameters: time infinity, dose 50 mg/kg, route oral; method in brief: as §2
Rattus norvegicus [11] = experiment: AUC (0 to t) in rat liver assessed as 2'-F-2'-C-Methyluridine-5''-TP level at 50 mg/kg, po; type: ADME, organism-based; parameters: dose 50 mg/kg, route oral; settings: in vivo; method in brief: as §1
HepG2 = experiment: Cytotoxicity against human HepG2 cells at 100 uM; type: cell-based; settings: hepg2, 100 µM
Method in brief: (§5)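 Huh7, HepG2 and BxPC3 cells at 2 × 10^3 per well, CEM at 5 × 10^3 per well. Compound serially diluted from 100 μM, 8 days at 37 °C. MTS added for 2 h, absorbance read at 490 nm with medium-only blanks. CC50 taken relative to untreated cells.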

[12] = Half life in simulated intestinal fluid of pH 7.5 at 50 ug/mL; type: physicochemical
Method in brief: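 Compound at 50 μg/mL in simulated gastric fluid (pH 1.2) or simulated intestinal fluid (pH 7.5), 37 °C, 20 h. Injected by reverse-phase HPLC every 2 h, peak area at 260 nm.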

[13] = Cytotoxicity against human myeloid progenitor cells after 14 to 16 days
Hepatitis C virus [14] = experiment: Antiviral activity against HCV infected in human clone A cells assessed as inhibition of cellular rRNA replication at 50 uM; type: functional, Hepacivirus hominis
Rattus norvegicus [15] = experiment: Toxicity in rat assessed as mortality at 50 to 1800 mg/kg, po after 14 days; type: organism-based; parameters: dose 50-1800 mg/kg, route oral; settings: in vivo, 336 h; method in brief: as §3
CCRF-CEM = experiment: Cytotoxicity against human CEM cells at 100 uM; type: cell-based; method in brief: as §5
Rattus norvegicus [16] = experiment: Toxicity in rat assessed as change in liver weight at 50 to 1800 mg/kg, po after 14 days; type: organism-based; parameters: dose 50-1800 mg/kg, route oral; settings: in vivo, 336 h; method in brief: as §3
Canis familiaris [17] = experiment: Metabolic stability in dog liver assessed as prodrug level at 50 mg/kg, po; type: ADME, organism-based, Canis lupus familiaris; parameters: dose 50 mg/kg, route oral; settings: in vivo; method in brief: as §4
[18] = Cmax in cynomolgus monkey plasma at 50 mg/kg, po qd for 4 days; type: ADME, organism-based, Macaca fascicularis; parameters: dose 50 mg/kg, route oral; method in brief: as §2
Cynomolgus monkey [19] = experiment: Metabolic stability in cynomolgus monkey liver assessed as prodrug level at 50 mg/kg, po; type: ADME, organism-based, Macaca fascicularis; parameters: dose 50 mg/kg, route oral; settings: in vivo; method in brief: as §4
Rattus norvegicus [20] = experiment: Toxicity in rat assessed as change in kidney weight at 50 to 1800 mg/kg, po after 14 days; type: organism-based; parameters: dose 50-1800 mg/kg, route oral; settings: in vivo, 336 h; method in brief: as §3
[21] = Cytotoxicity against HuH7 cells at 100 uM; type: cell-based; settings: human, huh-7, 100 µM; method in brief: as §5
[22] = Cytotoxicity against human erythroid progenitor cells after 14 to 16 days
[23] = Cytotoxicity against human BxPC3 cells at 100 uM; type: cell-based; settings: bxpc-3, 100 µM; method in brief: as §5
[24] = Cmax in dog plasma at 50 mg/kg, po qd for 4 days; type: ADME, organism-based, Canis lupus familiaris; parameters: dose 50 mg/kg, route oral; method in brief: as §2
[25] = Half life in simulated gastric fluid at pH 1.2 at 50 ug/mL; type: physicochemical
Method in brief: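 Compound at 50 μg/mL in simulated gastric fluid (pH 1.2) or simulated intestinal fluid (pH 7.5), 37 °C, 20 h. Injected by reverse-phase HPLC every 2 h, peak area at 260 nm. Percent parent remaining relative to 0 h, giving half-life.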

[26] = Tmax in cynomolgus monkey plasma at 50 mg/kg, po qd for 4 days; type: ADME, organism-based, Macaca fascicularis; parameters: dose 50 mg/kg, route oral; method in brief: as §2
[27] = Tmax in dog plasma at 50 mg/kg, po qd for 4 days; type: ADME, organism-based, Canis lupus familiaris; parameters: dose 50 mg/kg, route oral; method in brief: as §2
Rattus norvegicus [28] = experiment: Toxicity in rat assessed as change in macroscopic pathology at 50 to 1800 mg/kg, po after 14 days; type: organism-based; parameters: dose 50-1800 mg/kg, route oral; settings: in vivo, 336 h; method in brief: as §3
[29] = AUC (0 to infinity) in cynomolgus monkey plasma at 50 mg/kg, po qd for 4 days; type: ADME, organism-based, Macaca fascicularis; parameters: time infinity, dose 50 mg/kg, route oral; method in brief: as §2
Cynomolgus monkey [30] = experiment: Metabolic stability in cynomolgus monkey liver assessed as 2'-F-2'-C-Methyluridine-5''-triphosphate level at 50 mg/kg, po; type: ADME, organism-based, Macaca fascicularis; parameters: dose 50 mg/kg, route oral; settings: in vivo; method in brief: as §4
[31] = AUC (0 to t) in cynomolgus monkey plasma at 50 mg/kg, po qd for 4 days; type: ADME, organism-based, Macaca fascicularis; parameters: dose 50 mg/kg, route oral; method in brief: as §2

C[C@H](NP(=O)(OC[C@H]1O[C@@H](n2ccc(=O)[nH]c2=O)[C@](C)(F)[C@@H]1O)Oc1ccc(F)cc1)C(=O)OC1CCCCC1 (stereo partly drawn)
Cmax (Rattus norvegicus [1]): 716 ng/g | half-life at 100 µM [2]: 0.18 h | AUC(0-t) at 96 h [3]: 54 ng·h/mL | half-life at 100 µM (Homo sapiens): > 24 h | Activity (Rattus norvegicus [4]): Non-toxic | Tmax (Rattus norvegicus [5]): 4 h | Papp [6]: 0.488 ×10⁻⁶ cm/s | AUC (Rattus norvegicus [7]): 9888 ng·h/g | EC90 (Hepatitis C virus [8]): 0.04 µM | Drug uptake (Canis familiaris [9]): 476 ng/g | AUC(0-inf) [10]: 62 ng·h/mL | AUC (Rattus norvegicus [11]): 8937 ng·h/g | Activity (HepG2): Non-toxic | half-life at 50 ug/mL [12]: > 20 h | IC50 [13]: 30 µM | inhibition at 50 µM (Hepatitis C virus [14]): 52.1% | Activity (Rattus norvegicus [15]): Non-toxic | Activity (CCRF-CEM): Non-toxic | Activity (Rattus norvegicus [16]): Non-toxic | Drug uptake (Canis familiaris [17]): 8.72 ng/g | Cmax [18]: 1.8 ng/mL | Drug uptake (Cynomolgus monkey [19]): 13 ng/g | Activity (Rattus norvegicus [20]): Non-toxic | Activity [21]: Non-toxic | IC50 [22]: 37 µM | Activity [23]: Non-toxic | Cmax [24]: 36 ng/mL | half-life at 50 ug/mL [25]: 20 h | Tmax [26]: 6 h | Tmax [27]: 0.25 h | Activity (Rattus norvegicus [28]): Non-toxic

CC(C)OC(=O)[C@H](C)NP(=O)(OC[C@H]1O[C@@H](n2ccc(=O)[nH]c2=O)[C@](C)(F)[C@@H]1O)Oc1ccccc1 (stereo partly drawn)
Cmax (Rattus norvegicus [1]): 1934 ng/g | half-life at 100 µM [2]: 0.57 h | AUC(0-t) at 96 h [3]: 6890 ng·h/mL | Activity (Rattus norvegicus [4]): Non-toxic | Tmax (Rattus norvegicus [5]): 4 h | Papp [6]: 0.046 ×10⁻⁶ cm/s | AUC (Rattus norvegicus [7]): 18080 ng·h/g | EC90 (Hepatitis C virus [8]): 0.52 µM | Drug uptake (Canis familiaris [9]): 10560 ng/g | AUC(0-inf) [10]: 6900 ng·h/mL | AUC (Rattus norvegicus [11]): 16796 ng·h/g | Activity (HepG2): Non-toxic | IC50 [13]: > 50 µM | inhibition at 50 µM (Hepatitis C virus [14]): 25.9% | Activity (Rattus norvegicus [15]): Non-toxic | Activity (CCRF-CEM): Non-toxic | AUC(0-inf) [29]: 170 ng·h/mL | Activity (Rattus norvegicus [16]): Non-toxic | Drug uptake (Canis familiaris [17]): 612 ng/g | Cmax [18]: 33 ng/mL | Drug uptake (Cynomolgus monkey [19]): 177 ng/g | Drug uptake (Cynomolgus monkey [30]): 57 ng/g | Activity (Rattus norvegicus [20]): Non-toxic | Activity [21]: Non-toxic | IC50 [22]: > 50 µM | Activity [23]: Non-toxic | AUC(0-t) at 96 h [31]: 86 ng·h/mL | Cmax [24]: 6180 ng/mL | half-life at 50 ug/mL [25]: 22 h | Tmax [26]: 1 h | Tmax [27]: 0.5 h | Activity (Rattus norvegicus [28]): Non-toxic

From ChEMBL document CHEMBL1255219, “Discovery of a β-d-2'-deoxy-2'-α-fluoro-2'-β-C-methyluridine nucleotide prodrug (PSI-7977) for the treatment of hepatitis C virus” (J Med Chem, 2010)
